From the M2OR odorant receptor database come the findings set out here.

Conditions in all cases: stereoisomer not certain
The target of test [1] is T1, UniProt Q8VG27.
T1 sequence (whole entry): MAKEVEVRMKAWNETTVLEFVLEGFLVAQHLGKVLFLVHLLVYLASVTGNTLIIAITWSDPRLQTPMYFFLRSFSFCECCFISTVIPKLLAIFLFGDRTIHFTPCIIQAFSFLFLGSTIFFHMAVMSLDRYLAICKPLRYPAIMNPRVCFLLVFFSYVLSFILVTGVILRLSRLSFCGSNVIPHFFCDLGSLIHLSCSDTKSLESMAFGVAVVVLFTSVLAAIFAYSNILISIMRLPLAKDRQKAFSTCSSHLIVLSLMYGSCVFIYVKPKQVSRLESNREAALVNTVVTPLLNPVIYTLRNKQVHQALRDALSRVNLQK
A digest of the protocol:
(§1)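 Assay methods differ from source to source, frequently being transient luciferase assays in mammalian cell lines. For each receptor–molecule pair, the label responsive (active) applies when the original authors judged the measured signal statistically different from baseline, and non-responsive (inactive) applies otherwise.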

Test [2] concerns the target T2, UniProt Q8VG53.
T2 sequence (whole entry): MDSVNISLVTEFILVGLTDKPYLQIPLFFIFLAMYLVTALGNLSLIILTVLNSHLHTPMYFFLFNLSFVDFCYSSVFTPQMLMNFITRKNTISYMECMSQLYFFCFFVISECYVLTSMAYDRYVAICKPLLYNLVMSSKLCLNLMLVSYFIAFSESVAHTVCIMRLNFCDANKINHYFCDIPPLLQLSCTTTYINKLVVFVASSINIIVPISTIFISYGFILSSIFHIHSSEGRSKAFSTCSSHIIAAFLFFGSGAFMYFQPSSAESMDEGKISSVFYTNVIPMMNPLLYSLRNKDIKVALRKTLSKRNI
An outline of the steps:
as §1

In test [3] the target is T3, UniProt Q8VG64.
T3 sequence (whole entry): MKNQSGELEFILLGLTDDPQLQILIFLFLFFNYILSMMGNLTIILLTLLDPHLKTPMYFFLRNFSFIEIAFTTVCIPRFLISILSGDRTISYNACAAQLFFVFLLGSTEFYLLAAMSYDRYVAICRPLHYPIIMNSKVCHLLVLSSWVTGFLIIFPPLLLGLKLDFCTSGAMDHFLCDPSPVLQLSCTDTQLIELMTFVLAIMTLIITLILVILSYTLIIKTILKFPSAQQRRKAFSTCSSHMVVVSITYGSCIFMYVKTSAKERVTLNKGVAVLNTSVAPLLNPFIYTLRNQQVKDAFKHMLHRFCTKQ
An outline of the steps:
as §1

The target in test [4] is T4, UniProt Q8VGB9.
T4 sequence (whole entry): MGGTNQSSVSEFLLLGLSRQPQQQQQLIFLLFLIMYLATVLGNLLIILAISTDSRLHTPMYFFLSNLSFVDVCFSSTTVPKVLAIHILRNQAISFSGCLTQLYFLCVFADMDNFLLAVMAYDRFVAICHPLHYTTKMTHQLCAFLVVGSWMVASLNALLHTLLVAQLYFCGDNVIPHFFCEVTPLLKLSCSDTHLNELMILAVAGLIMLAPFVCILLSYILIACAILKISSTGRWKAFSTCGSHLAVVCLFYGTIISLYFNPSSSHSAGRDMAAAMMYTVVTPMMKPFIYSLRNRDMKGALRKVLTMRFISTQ
An outline of the steps: as §1

The target of test [5] is T5, UniProt Q8VG49.
T5 sequence (whole entry): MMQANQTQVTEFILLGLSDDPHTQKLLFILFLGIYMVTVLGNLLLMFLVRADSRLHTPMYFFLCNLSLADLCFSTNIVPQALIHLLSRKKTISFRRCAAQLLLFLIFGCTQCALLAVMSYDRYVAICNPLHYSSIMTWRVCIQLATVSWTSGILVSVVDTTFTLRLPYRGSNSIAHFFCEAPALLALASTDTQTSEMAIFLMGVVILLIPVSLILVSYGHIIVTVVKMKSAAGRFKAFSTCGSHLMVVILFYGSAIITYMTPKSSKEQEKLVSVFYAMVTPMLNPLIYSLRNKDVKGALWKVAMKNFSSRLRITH
A digest of the protocol:
as §1

Test [6] has as its target T6, UniProt Q8VG77.
T6 sequence (whole entry): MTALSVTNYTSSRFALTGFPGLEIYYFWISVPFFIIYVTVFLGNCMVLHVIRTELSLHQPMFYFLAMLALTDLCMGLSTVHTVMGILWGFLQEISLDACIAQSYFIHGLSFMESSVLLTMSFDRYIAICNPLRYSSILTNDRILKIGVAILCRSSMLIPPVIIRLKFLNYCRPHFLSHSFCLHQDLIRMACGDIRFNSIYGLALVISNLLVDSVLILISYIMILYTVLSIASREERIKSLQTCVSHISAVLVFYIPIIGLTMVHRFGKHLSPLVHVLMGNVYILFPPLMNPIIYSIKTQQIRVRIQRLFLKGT
A digest of the protocol: as §1

Test [7] addresses T7, UniProt Q8VG96.
T7 sequence (whole entry): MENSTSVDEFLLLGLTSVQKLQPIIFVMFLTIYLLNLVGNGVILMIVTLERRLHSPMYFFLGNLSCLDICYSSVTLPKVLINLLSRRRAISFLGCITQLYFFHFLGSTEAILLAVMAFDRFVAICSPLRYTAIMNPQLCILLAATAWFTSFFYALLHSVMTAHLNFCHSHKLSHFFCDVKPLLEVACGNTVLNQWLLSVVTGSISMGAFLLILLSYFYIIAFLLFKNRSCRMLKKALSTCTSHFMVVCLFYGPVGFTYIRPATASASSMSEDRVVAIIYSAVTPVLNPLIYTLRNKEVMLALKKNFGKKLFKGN
A digest of the protocol: as §1

On to `C=CC(=O)CCCCC`, for which the “odorant receptor agonist call” value in test [1], in test [2], in test [3] and in test [4] was “inactive” in each case.
On to `COc1cc(C(=O)O)ccc1O`, for which the “odorant receptor agonist call” value in test [1] is “active”. The “odorant receptor agonist call” value in test [5], in test [2], in test [3], in test [6], in test [7] and in test [4] was “inactive” in each case.
On to `CCCCCCCCCCOC(C)=O`, for which, in test [1], the “odorant receptor agonist call” value is “active”. Moreover, the “odorant receptor agonist call” value in test [2], in test [3] and in test [4] was “inactive” each time.
`C=C(CC)CCCC(C)(C)O`: the “odorant receptor agonist call” value in test [1], in test [2], in test [3] and in test [4] was “inactive” in each case.
With `COc1nccnc1C`, the “odorant receptor agonist call” value in test [1], in test [2], in test [3] and in test [4] was “inactive” each time.
Regarding `CCSSCC`, the “odorant receptor agonist call” value in test [1], in test [2], in test [3] and in test [4] was “inactive” throughout.
In the case of `CC(C)=CCCC(C)=CCOC(=O)C(C)C`, the “odorant receptor agonist call” value in test [1], in test [2], in test [3] and in test [4] was “inactive” each time.
On to `c1ccc2ncccc2c1`, for which the “odorant receptor agonist call” value in test [1], in test [2], in test [3] and in test [4] was “inactive” throughout.
Turning to `CC1CCC(C(C)C)C(=O)C1` (stereo unspecified), the “odorant receptor agonist call” value in test [1], in test [2], in test [3] and in test [4] was “inactive” in each case.
Take `OCC=Cc1ccccc1`: the “odorant receptor agonist call” value in test [1], in test [2], in test [3] and in test [4] was “inactive” each time.
As to `CCCC(=O)C(C)=O`, the “odorant receptor agonist call” value in test [1], in test [5], in test [2], in test [3], in test [6] and in test [7] was “inactive” in each case. Further, the “odorant receptor agonist call” value in test [4] was “inactive”.
`CCC=CCCC=CC=O`: the “odorant receptor agonist call” value in test [1], in test [2], in test [3] and in test [4] was “inactive” in each case.
In the case of `CCC=CCCCCC=O`, the “odorant receptor agonist call” value in test [1], in test [2], in test [3] and in test [4] was “inactive” throughout.
In the case of `CCCCCC(=O)CC`, the “odorant receptor agonist call” value in test [1], in test [5], in test [2], in test [3], in test [6] and in test [7] was “inactive” each time. Further, the “odorant receptor agonist call” value in test [4] is “inactive”.
Take `CCCCCCCCC=CC=O`: the “odorant receptor agonist call” value in test [1], in test [2], in test [3] and in test [4] was “inactive” each time.
As for `CCCCCCC=CC=O`, the “odorant receptor agonist call” value in test [1], in test [2], in test [3] and in test [4] was “inactive” in each case.
`CC(C)CCN`: the “odorant receptor agonist call” value in test [1], in test [2], in test [3] and in test [4] was “inactive” each time.
`CC=C(C)C=O`: the “odorant receptor agonist call” value in test [1], in test [2], in test [3] and in test [4] was “inactive” throughout.
